In ChEMBL document CHEMBL4619737, “Influence of side-chain changes on histone deacetylase inhibitory and cytotoxicity activities of curcuminoid derivatives” (Bioorg Med Chem Lett, 2020) one finds IC50, Ki and inhibition data, which are given here for six compounds.

For test [1], the system named is Vero. Description: Cytotoxicity against African green monkey Vero cells assessed as reduction in cell viability incubated for 72 hrs by MTT assay. The following applies: Chlorocebus sabaeus. In kind it is cell-based.
In test [2] the test system is Vero. Briefly: Cytotoxicity against African green monkey Vero cells assessed as reduction in cell viability incubated for 48 hrs by MTT assay. In kind it is cell-based. The following applies: Chlorocebus sabaeus. For orientation: Tetrazolium dyes change colour on reduction, which living cells bring about.
In test [3] the test system is Vero. Briefly: Cytotoxicity against African green monkey Vero cells assessed as reduction in cell viability incubated for 24 hrs by MTT assay. In kind it is cell-based. The following applies: Chlorocebus sabaeus.
Test [4] concerns HeLa. Description: Antiproliferative activity against human HeLa cells incubated for 24 hrs by MTT assay. The class given is functional, cell-based.
Test [5] has as its system HeLa. Description: Antiproliferative activity against human HeLa cells incubated for 48 hrs by MTT assay. In kind it is functional, cell-based.
Test [6] relates to HeLa. Briefly: Antiproliferative activity against human HeLa cells incubated for 72 hrs by MTT assay. In kind it is functional, cell-based.
For test [7], the system named is HCT-116. Description: Antiproliferative activity against human HCT116 cells incubated for 24 hrs by MTT assay. The class given is functional, cell-based. The following applies: HCT-116, 24 h.
Test [8] concerns HCT-116. Briefly: Antiproliferative activity against human HCT116 cells incubated for 48 hrs by MTT assay. In kind it is functional, cell-based. The following applies: HCT-116, 48 h.
For test [9], the system named is HCT-116. Briefly: Antiproliferative activity against human HCT116 cells incubated for 72 hrs by MTT assay. The following applies: HCT-116, 72 h. The class given is functional, cell-based.
Test [10] deals with MCF7. Briefly: Antiproliferative activity against human MCF7 cells incubated for 24 hrs by MTT assay. In kind it is functional, cell-based. The following applies: MCF7, 24 h.
The subject of test [11] is MCF7. Description: Antiproliferative activity against human MCF7 cells incubated for 48 hrs by MTT assay. The class given is functional, cell-based. The following applies: MCF7, 48 h.
In test [12] the test system is MCF7. Description: Antiproliferative activity against human MCF7 cells incubated for 72 hrs by MTT assay. The following applies: MCF7, 72 h. The class given is functional, cell-based.
A further test has as its target Histone deacetylase 1 (Homo sapiens, UniProt Q13547). Briefly: Inhibition of HDAC1 (unknown origin).
The target of another test is Histone deacetylase 2 (Homo sapiens, UniProt Q92769). Briefly: Inhibition of HDAC2 (unknown origin).
Chain of Histone deacetylase 2 (Q92769 whole entry): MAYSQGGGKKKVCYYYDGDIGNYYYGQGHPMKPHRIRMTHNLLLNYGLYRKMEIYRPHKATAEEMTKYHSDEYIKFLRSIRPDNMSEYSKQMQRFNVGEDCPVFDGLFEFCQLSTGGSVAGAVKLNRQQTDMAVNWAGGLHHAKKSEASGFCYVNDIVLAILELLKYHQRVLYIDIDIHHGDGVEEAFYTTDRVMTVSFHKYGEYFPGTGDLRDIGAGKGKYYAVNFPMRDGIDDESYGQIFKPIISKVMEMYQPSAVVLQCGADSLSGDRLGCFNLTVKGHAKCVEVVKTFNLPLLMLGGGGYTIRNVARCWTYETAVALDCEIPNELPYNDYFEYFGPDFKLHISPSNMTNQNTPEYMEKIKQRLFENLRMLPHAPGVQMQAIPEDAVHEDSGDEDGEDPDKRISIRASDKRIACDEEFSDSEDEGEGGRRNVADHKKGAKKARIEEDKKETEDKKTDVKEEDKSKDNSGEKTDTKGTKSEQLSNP
For a further test, the target named is T1, Histone deacetylase 8 (Homo sapiens, UniProt Q9BY41).
T1 sequence (Q9BY41 whole entry): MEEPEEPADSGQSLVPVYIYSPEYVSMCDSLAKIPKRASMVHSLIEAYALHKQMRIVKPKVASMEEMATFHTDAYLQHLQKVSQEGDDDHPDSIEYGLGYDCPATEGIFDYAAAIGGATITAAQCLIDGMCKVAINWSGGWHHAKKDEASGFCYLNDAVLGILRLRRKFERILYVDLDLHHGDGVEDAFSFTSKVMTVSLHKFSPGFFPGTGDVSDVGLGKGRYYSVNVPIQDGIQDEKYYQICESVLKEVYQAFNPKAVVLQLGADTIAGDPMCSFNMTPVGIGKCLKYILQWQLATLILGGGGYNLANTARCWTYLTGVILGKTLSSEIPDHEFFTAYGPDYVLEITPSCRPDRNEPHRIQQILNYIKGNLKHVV
Description: Inhibition of HDAC8 (unknown origin).

The target in test [13] is Histone deacetylase (Homo sapiens) (UniProt Q13547+O15379+Q9UBN7+Q92769+Q9UQL6+Q8WUI4+Q9BY41+Q96DB2+P56524+Q9UKV0+Q969S8). Description: Inhibition of HDAC in human HCT116 cells assessed as accumulation of acetylated histone H3 levels at 40 ug/ml incubated for 24 hrs by Western blot analysis. The class given is cell-based. The following applies: HCT-116. The procedure, abridged:
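HCT116 cells exposed for 24 h to compound at 10–60 μg/mL, with a 1:1 (v/v) absolute ethanol/DMSO vehicle control. Cells were harvested, and extracted proteins were separated by SDS-PAGE. Acetylated H3 was detected by immunoblotting with ERK1/2 as the loading control. Band intensities were quantified by densitometry and expressed as fold relative to the internal control.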
(A western blot detects proteins with antibodies after separation by electrophoresis.)

In the next test the target is Histone deacetylase. Briefly: Inhibition of HDAC in human HeLa cell nuclear extract using fluor-de-lys as substrate by spectrofluorometric analysis. The class given is cell-free.

Values after ≈ are worked out from the molar mass of the structure shown. Active and inactive are the calls of the source. The rule behind the calls is not given here.

Chain of Histone deacetylase 1 (Q13547 whole entry): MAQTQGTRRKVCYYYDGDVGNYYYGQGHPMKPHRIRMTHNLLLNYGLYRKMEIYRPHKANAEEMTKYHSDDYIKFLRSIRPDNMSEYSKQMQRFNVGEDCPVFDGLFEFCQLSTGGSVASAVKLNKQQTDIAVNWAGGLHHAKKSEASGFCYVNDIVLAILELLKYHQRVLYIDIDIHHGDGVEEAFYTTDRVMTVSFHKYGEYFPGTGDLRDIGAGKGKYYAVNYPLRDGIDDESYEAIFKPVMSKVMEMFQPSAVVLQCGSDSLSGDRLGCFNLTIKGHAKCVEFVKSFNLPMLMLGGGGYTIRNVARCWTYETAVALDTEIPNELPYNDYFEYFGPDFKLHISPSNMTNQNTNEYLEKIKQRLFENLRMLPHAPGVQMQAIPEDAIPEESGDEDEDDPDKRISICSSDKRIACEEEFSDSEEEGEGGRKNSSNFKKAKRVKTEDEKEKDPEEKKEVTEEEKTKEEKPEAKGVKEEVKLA

Turning to `COc1cc(/C=C/C(=O)/C=C(O)/C=C/c2ccc(OCC(=O)O)c(OC)c2)ccc1OCC(=O)O`, the IC50 in the test with Vero [1], in the test on Vero [2], in the test on Vero [3], in the test with HeLa [4], in the test on HeLa [5] and with HeLa [6] was above 100 µg/mL each time. For the same compound, the IC50 with HCT-116 [7], with HCT-116 [8], in the test on HCT-116 [9], in the test with MCF7 [10], in the test on MCF7 [11] and in the test with MCF7 [12] was above 100 µg/mL each time. For the same compound, the Ki (in general, a dissociation constant, usually derived from enzyme kinetics or from competition with a known ligand) came to 1.96 µM on Histone deacetylase 1, 3.99 µM at Histone deacetylase 2 and 14.2 µM on Histone deacetylase 8.

Consider `COc1cc(/C=C/C(=O)/C=C(O)/C=C/c2ccc(OC(C)C(N)=O)c(OC)c2)ccc1OC(C)C(N)=O` (centres undefined), for which the IC50 (commonly the point on the concentration scale where inhibition reaches its midpoint) is 18.7 µg/mL (≈ 36.5 µM) with Vero [1]; 25.6 µg/mL (≈ 50.1 µM) in the test on Vero [2]; above 100 µg/mL with Vero [3]; 32.3 µg/mL (≈ 63.3 µM) in the test on HeLa [4]; 25.8 µg/mL (≈ 50.5 µM) with HeLa [5]; 19.6 µg/mL (≈ 38.3 µM) in the test with HeLa [6]. Besides, the IC50 in the test with HCT-116 [7] is 27.9 µg/mL (≈ 54.7 µM); with HCT-116 [8] it was 23.7 µg/mL (≈ 46.4 µM); in the test with HCT-116 [9], 14.6 µg/mL (≈ 28.6 µM); in the test with MCF7 [10], 51.4 µg/mL (≈ 101 µM); with MCF7 [11], 38.3 µg/mL (≈ 75.1 µM); with MCF7 [12], 30.7 µg/mL (≈ 60.2 µM). Also, in [13], the inhibition entry is “Active”. The Ki on Histone deacetylase 1 turned out to be 0.936 µM; on Histone deacetylase 2, 0.55 µM; on Histone deacetylase 8, 0.88 µM.

On to `COc1cc(CNC(=O)CCCCC(O)CC(C)C)ccc1O` (centres undefined), for which, at Histone deacetylase, the IC50 amounted to 72 µM.

With `COc1cc(/C=C/C(=O)CC(=O)/C=C/c2ccc(O)c(OC)c2)ccc1O` [CURCUMIN], the IC50 with Vero [1] turned out to be 11 µg/mL (≈ 29.8 µM); with Vero [2], 17.9 µg/mL (≈ 48.5 µM); in the test with Vero [3], 25 µg/mL (≈ 67.9 µM); in the test with HeLa [4], 5.39 µg/mL (≈ 14.6 µM); in the test on HeLa [5], 3.57 µg/mL (≈ 9.69 µM); with HeLa [6], 3.56 µg/mL (≈ 9.66 µM). In addition, the IC50 is 3.83 µg/mL (≈ 10.4 µM) in the test on HCT-116 [7]; 2.67 µg/mL (≈ 7.25 µM) with HCT-116 [8]; 2.4 µg/mL (≈ 6.51 µM) in the test with HCT-116 [9]; 2.94 µg/mL (≈ 7.98 µM) in the test with MCF7 [10]; 2.08 µg/mL (≈ 5.65 µM) in the test on MCF7 [11]; 2.03 µg/mL (≈ 5.51 µM) with MCF7 [12].

For `CCC(C)Oc1ccc(/C=C/C(O)=C/C(=O)/C=C/c2ccc(O)c(OC)c2)cc1` (centres undefined), the IC50 was above 100 µg/mL in the test with Vero [1]; above 100 µg/mL with Vero [2]; above 100 µg/mL in the test on Vero [3]; 55.2 µg/mL (≈ 140 µM) in the test with HeLa [4]; 14 µg/mL (≈ 35.6 µM) in the test on HeLa [5]; 9.33 µg/mL (≈ 23.7 µM) with HeLa [6]. The IC50 in the test on HCT-116 [7] is 43.6 µg/mL (≈ 111 µM); in the test on HCT-116 [8] it was 8.53 µg/mL (≈ 21.6 µM); with HCT-116 [9], 7.33 µg/mL (≈ 18.6 µM); in the test on MCF7 [10], above 100 µg/mL; in the test with MCF7 [11], 46.3 µg/mL (≈ 117 µM); with MCF7 [12], 18.1 µg/mL (≈ 45.8 µM). Also, the Ki turned out to be 2.5 µM on Histone deacetylase 1, 1.06 µM at Histone deacetylase 2 and 3.6 µM on Histone deacetylase 8.

Take `CCC(C)Oc1ccc(/C=C/C(=O)/C=C(O)/C=C/c2ccc(OC(C)CC)c(OC)c2)cc1OC` (centres undefined): the IC50 is above 100 µg/mL in the test on Vero [1]; above 100 µg/mL with Vero [2]; above 100 µg/mL in the test with Vero [3]; above 100 µg/mL in the test with HeLa [4]; 17.5 µg/mL (≈ 36.4 µM) in the test on HeLa [5]; 10.2 µg/mL (≈ 21.2 µM) in the test with HeLa [6]. The IC50 was 28.7 µg/mL (≈ 59.7 µM) in the test on HCT-116 [7]; 10.8 µg/mL (≈ 22.5 µM) in the test on HCT-116 [8]; 7.89 µg/mL (≈ 16.4 µM) in the test on HCT-116 [9]; above 100 µg/mL in the test with MCF7 [10]; 42.1 µg/mL (≈ 87.6 µM) with MCF7 [11]; 13.9 µg/mL (≈ 28.9 µM) with MCF7 [12]. Besides, the Ki is 20.7 µM at Histone deacetylase 1, 7.47 µM on Histone deacetylase 2 and 10.2 µM on Histone deacetylase 8.
